Results from ChEMBL document CHEMBL1154430, “Synthesis, characterization and pharmacological evaluation of amide prodrugs of ketorolac” (Eur J Med Chem, 2008).

Assays:
Rattus norvegicus [1] = experiment: Antiinflammatory activity against carrageenan-induced paw edema in po dosed Wistar rat at dose equivalent to 2.5 mg/kg ketorolac after 6 hrs; type: functional
Outline: (§1)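 Wistar albino rats, 100–200 g, seven groups of three including control and standard. Initial right hind paw volume measured by plethysmometer before dosing. Oral dose in 1% CMC suspension, prodrugs equivalent to 2.5 mg/kg ketorolac. Anti-inflammatory activity reported as percentage at 2 and 6 h after administration.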

[2] = Solubility in 1.0N HCl; type: physicochemical; settings: buffer
[3] = Chloroform-PBS partition coefficient, log K at pH 7.4; type: physicochemical
Rattus norvegicus [4] = experiment: Analgesic activity in po dosed Wistar rat […] assessed as reaction time for tail withdrawal at dose equivalent to 1.2 mg/kg of ketorolac after 30 mins by tail flick method; type: functional
Outline: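 Wistar rats, 100–200 g, groups of three. Tail-flick test on a […] analgesiometer with a thermal stimulus. Current set so that more than 90% of rats flick within 5–9 s, and slow responders rejected. Dose equivalent to 1.2 mg/kg given orally in 1% sodium carboxymethylcellulose suspension. %Analgesia = [1 − […]]×100, from reaction times before (T₁) and after (T₂) dosing.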

[5] = Chloroform-acidic buffer partition coefficient, log K at pH 1.4; type: physicochemical
[6] = Protein binding in plasma in pH 7.4 at 20 ug/ml by spectrophotometry; type: ADME, cell-free; settings: read-out: PB (converted)
Outline: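 Prodrug solution in PBS pH 7.4. Membrane washed with distilled water, then with pH 7.4 buffer, before use. Withdrawn samples diluted with 1 mL phosphate buffer and prodrug concentration measured spectrophotometrically.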

[7] = Metabolic stability in human plasma assessed as half life at 10 mg by HPLC; type: ADME, cell-free
Outline: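 10 mg in 2 mL acetonitrile added to 88 mL 80% human plasma (80:20 plasma:phosphate buffer pH 7.4) at 37 ± 0.5 °C. Samples taken at 10, 20, 30, 40, 50 and 60 min and chilled in freezing mixture to stop hydrolysis. Then vortexed 5 min, centrifuged, and supernatant run on C18 reversed-phase HPLC (acetonitrile:water 50:50), UV at 247 nm.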

Rattus norvegicus [8] = experiment: Antiinflammatory activity against carrageenan-induced paw edema in po dosed Wistar rat at dose equivalent to 2.5 mg/kg ketorolac after 2 hrs; type: functional; outline: as §1
[9] = Metabolic stability in stimulated intestinal fluid assessed as half life at 10 mg by HPLC; type: ADME; settings: simulated intestinal fluid
Outline: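 10 mg in 2 mL acetonitrile added to 88 mL SIF (pH 7.4). Aliquots chilled in freezing mixture to arrest hydrolysis, vortexed 5 min and centrifuged 5 min. Supernatant analysed on C18 reversed-phase HPLC (acetonitrile:water 50:50), UV at 247 nm.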

[10] = Solubility in water; type: physicochemical; settings: buffer
Rattus norvegicus [11] = experiment: Gastrointestinal toxicity in Wistar rat assessed as ulcerogenic indicates at dose equivalent to 1.2 mg/kg of ketorolac orally administered for 5 days; type: organism-based; parameters: dose 1.2 mg/kg, route oral; settings: in vivo, po, 120 h
Outline: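 Male Wistar rats, 130–150 g, groups of three including control and standard. Suspended in 2% w/v acacia and given orally at dose equivalent to 1.2 mg/kg ketorolac daily for 5 days. Rats fasted after the last dose, then decapitated. Stomach opened and washed, and lesions larger than 0.5 mm counted visually under a 2× binocular magnifier.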

[12] = Solubility in 0.1 N NaOH; type: physicochemical
Rattus norvegicus [13] = experiment: Antiinflammatory activity against carrageenan-induced paw edema in Wistar rat at 2.5 mg/kg, po after 2 hrs; type: functional; outline: as §1
Rattus norvegicus [14] = experiment: Antiinflammatory activity against carrageenan-induced paw edema in Wistar rat at 2.5 mg/kg, po after 6 hrs; type: functional; outline: as §1
[15] = chloroform/acidic buffer, pH 1.4

| SMILES | solubility [2] | K ([3]; chloroform/PBS, pH 7.4) | K [5, 15] | fraction unbound at 20 ug/ml [6] | half-life [7] [h] | half-life [9] [h] | solubility [10] | K [3] | K [5] | solubility [12] | Activity (Rattus norvegicus [1]) [%] | Activity (Rattus norvegicus [4]) [%] | Activity (Rattus norvegicus [8]) [%] | UI (Rattus norvegicus [11]) | Activity (Rattus norvegicus [13]) [%] | Activity (Rattus norvegicus [14]) [%] |
| --- | --- | --- | --- | --- | --- | --- | --- | --- | --- | --- | --- | --- | --- | --- | --- | --- |
| CCOC(=O)CCC(NC(=O)C1CCn2c(C(=O)c3ccccc3)ccc21)C(=O)OCC (racemic) | Insoluble | 18.08 | 319.5 | 0.55 | 0.45 | 2.13 | Insoluble |  |  |  | 49 | 54 | 44 |  |  |  |
| CCOC(=O)C(Cc1ccccc1)NC(=O)C1CCn2c(C(=O)c3ccccc3)ccc21 (racemic) | Insoluble | 23.18 | 504.05 | 0.55 | 0.45 | 2.13 | Insoluble |  |  |  | 49 | 54 | 44 |  |  |  |
| CCOC(=O)CCNC(=O)C1CCn2c(C(=O)c3ccccc3)ccc21 (racemic) | Insoluble | 15.33 | 250.25 | 0.621 | 0.882 | 2.67 | Insoluble |  |  |  | 49 |  | 33 |  |  |  |
| CCOC(=O)C(Cc1c[nH]c2ccccc12)NC(=O)C1CCn2c(C(=O)c3ccccc3)ccc21 (racemic) | Insoluble |  |  | 0.55 | 0.825 | 2.98 | Insoluble | 21.42 | 429.9 |  | 43 | 26 | 27 |  |  |  |
| O=C(c1ccccc1)c1ccc2n1CCC2C(=O)O (stereo unspecified) [KETOROLAC] | Insoluble | 6.022 | 75.62 |  |  |  |  |  |  | Soluble |  |  |  | 23.2 | 64.24 | 54.21 |

Continued, in another order:

| solubility [2] | K ([3]; chloroform/PBS, pH 7.4) | K [5, 15] | fraction unbound at 20 ug/ml [6] | half-life [7] [h] | half-life [9] [h] | solubility [10] | K [3] | K [5] | solubility [12] | SMILES | Activity (Rattus norvegicus [1]) [%] | Activity (Rattus norvegicus [4]) [%] | Activity (Rattus norvegicus [8]) [%] | UI (Rattus norvegicus [11]) | Activity (Rattus norvegicus [13]) [%] | Activity (Rattus norvegicus [14]) [%] |
| --- | --- | --- | --- | --- | --- | --- | --- | --- | --- | --- | --- | --- | --- | --- | --- | --- |
| Insoluble | 18.26 | 330.12 | 0.55 | 0.45 | 2.13 | Insoluble |  |  |  | CCOC(=O)CC(NC(=O)C1CCn2c(C(=O)c3ccccc3)ccc21)C(=O)OCC (racemic) | 57.72 | 54 | 44 |  |  |  |
| Insoluble | 15.61 | 256.73 | 0.811 | 0.987 | 2.67 | Insoluble |  |  |  | CCOC(=O)C(C)NC(=O)C1CCn2c(C(=O)c3ccccc3)ccc21 (racemic) | 43 | 26 | 27 |  |  |  |
| Insoluble | 20 | 380.6 | 0.55 | 0.65 | 2.67 | Insoluble |  |  |  | CCOC(=O)C(NC(=O)C1CCn2c(C(=O)c3ccccc3)ccc21)C(C)C (racemic) | 49 | 36 | 33 |  |  |  |
| Insoluble | 23.09 | 640 | 0.55 | 1.02 | 2.67 | Insoluble |  |  |  | CCOC(=O)C(CC(C)C)NC(=O)C1CCn2c(C(=O)c3ccccc3)ccc21 (racemic) | 43 | 26 | 27 |  |  |  |
| Insoluble | 23.87 | 656.8 | 0.55 | 0.65 | 2.13 | Insoluble |  |  |  | CCOC(=O)C(NC(=O)C1CCn2c(C(=O)c3ccccc3)ccc21)C(C)CC (racemic) | 49 | 36 | 33 |  |  |  |
| Insoluble | 13.81 | 215.9 | 0.55 | 0.65 | 2.13 | Insoluble |  |  |  | CCOC(=O)CNC(=O)C1CCn2c(C(=O)c3ccccc3)ccc21 (racemic) | 49 | 36 | 33 |  |  |  |
